In ChEMBL document CHEMBL4014311, “Discovery of a Hepatitis C Virus NS5B Replicase Palm Site Allosteric Inhibitor (BMS-929075) Advanced to Phase 1 Clinical Studies” (J Med Chem, 2017):
Activity calls are given as the source filed them. No cut-off for these calls is given here.

Experiments:
Hepatitis C virus [1] = test: Antiviral activity against HCV genotype 1a infected in human HuH7 cells after 3 days by luciferase reporter assay; type: functional, cell-based, Hepacivirus hominis, subtype 1a; settings: Hepatitis C virus, subtype 1a, Huh-7, 72 h; read-out: EC50
Canis familiaris = test: Toxicity in dog up to 100 mg/kg, po administered as single dose measured up to 2 weeks; type: organism-based, Canis lupus familiaris; settings: in vivo, 336 h
[2] = Protein binding in human serum; type: ADME, cell-free; settings: read-out: PB (converted)
[3] = Oral bioavailability in Sprague-Dawley rat at 6 mg/kg by LC/MS/MS analysis; type: ADME, organism-based; settings: in vivo
Method in brief: (§1)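 Rats were fasted overnight with free access to water, then dosed by gastric gavage with an […] solution in 90:10 PEG-400/ethanol (v/v), n = 3 per group. EDTA plasma was sampled predose and at 15, 30, 45, 60 min and 2, 4, 6, 8, 24 h, then assayed by LC/MS/MS. Parameters come from noncompartmental analysis: Cmax observed directly, AUC by linear/log trapezoidal summation, F as dose-normalized PO/IV AUC ratio.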

[4] = AUC in Sprague-Dawley rat at 6 mg/kg, po administered via gavage using docusate sodium/methocel/water formulation by LC/MS/MS analysis; type: ADME, organism-based; settings: in vivo
Method in brief: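 Rats were fasted overnight and gavaged with a suspension of spray-dried dispersion (10% w/w drug loading in 0.02:0.5:99.48 docusate/methocel/water), n = 3 per group. Serial EDTA plasma was taken predose to 24 h and assayed by LC/MS/MS. Analysis was noncompartmental: Cmax observed, AUC by linear/log trapezoids, F from dose-normalized PO versus IV AUC.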

[5] = Cmax in Sprague-Dawley rat at 6 mg/kg, po administered via gavage by LC/MS/MS analysis; type: ADME, organism-based; design: dose 6 mg/kg, route oral; settings: in vivo; method in brief: as §1
Hepatitis C virus [6] = test: Antiviral activity against HCV genotype 1b infected in human HuH7 cells at >= 10 times antiviral EC50 after 3 days by luciferase reporter assay; type: functional, cell-based; settings: Hepacivirus hominis
[7] = biological target: Voltage-gated inwardly rectifying potassium channel KCNH2 (Homo sapiens, UniProt Q12809); test: Inhibition of human ERG by patch clamp assay
Hepatitis C virus [8] = test: Antiviral activity against HCV genotype 3a infected in human HuH7 cells after 3 days by luciferase reporter assay; type: functional, cell-based, Hepacivirus hominis; settings: Huh-7, 72 h
[9] = Half life in rat liver microsomes; type: ADME, microsome
[10] = Tmax in Sprague-Dawley rat at 6 mg/kg, po administered via gavage by LC/MS/MS analysis; type: ADME, organism-based; settings: in vivo
Method in brief: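 Rats fasted overnight, then dosed by gavage at 6 mg/kg in 90:10 PEG-400/ethanol (v/v). Plasma sampled serially from cannula into EDTA tubes predose and at 15, 30, 45, 60 min and 2, 4, 6, 8, 24 h; n = 3. Livers removed at 6 h (satellite animals) and 24 h, homogenized in 80% acetonitrile/HBSS, assayed by LC/MS/MS. Tmax taken directly from observed data.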

[11] = Drug uptake in Sprague-Dawley rat liver at 6 mg/kg, po via gavage after 6 hrs by LC-MS/MS analysis; type: ADME, organism-based; settings: read-out: Drug uptake
Method in brief: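 Fasted rats were dosed orally in 90:10 PEG-400/ethanol; 6 h livers came from satellite animals. In the screening variant, n = 2 and plasma was taken to 6 h with livers at the terminal point. Livers were rinsed, blotted, weighed and homogenized in 2 volumes of 80% acetonitrile in HBSS per gram, then centrifuged. Supernatant and plasma were analysed by LC/MS/MS.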

Hepatitis C virus [12] = test: Antiviral activity against HCV genotype 1b infected in human HuH7 cells after 3 days by luciferase reporter assay; type: functional, cell-based, Hepacivirus hominis; settings: Hepatitis C virus, genotype 1b, Huh-7, 72 h; read-out: EC50
[13] = Protein binding in monkey serum; type: ADME, cell-free, Macaca mulatta; settings: rhesus monkey, read-out: PB (converted)
[14] = Lipophilicity, log D of the compound at pH 6.5 by shake flask method; type: physicochemical; settings: buffer
[15] = Half life in monkey liver microsomes; type: ADME, Macaca mulatta, microsome; settings: rhesus monkey
Hepatitis C virus [16] = test: Antiviral activity against HCV genotype 2a infected in human HuH7 cells after 3 days by luciferase reporter assay; type: functional, cell-based, Hepacivirus hominis; settings: Huh-7, 72 h
[17] = AUC in Sprague-Dawley rat at 6 mg/kg, po administered via gavage by LC/MS/MS analysis; type: ADME, organism-based; settings: in vivo; method in brief: as §1
[18] = Membrane permeability at pH 7.4 by PAMPA; type: physicochemical; settings: read-out: permeability
Rattus norvegicus = test: Toxicity in rat up to 100 mg/kg, po administered as single dose measured up to 2 weeks; type: organism-based; settings: in vivo, 336 h
Hepatitis C virus [19] = test: Ratio of EC50 for HCV genotype 1a infected in human HuH7 cells in presence of 40% human serum to EC50 for HCV genotype 1a infected in human HuH7 cells; type: functional, Hepacivirus hominis, subtype 1a
[20] = biological target: Sodium channel protein type 5 subunit alpha (Homo sapiens, UniProt Q14524); test: Inhibition of Nav1.5 (unknown origin)
[21] = Half life in dog liver microsomes; type: ADME, Canis lupus familiaris, microsome
[22] = Cytotoxicity against human HuH7 cells after 3 days by CellTiter-Blue assay; type: cell-based, Huh-7
Cytochrome P450 2C8 = biological target: T1, Cytochrome P450 2C8 (Homo sapiens, UniProt P10632); test: Inhibition of microsomal CYP2C8 (unknown origin); type: ADME
T1 sequence (P10632 whole entry): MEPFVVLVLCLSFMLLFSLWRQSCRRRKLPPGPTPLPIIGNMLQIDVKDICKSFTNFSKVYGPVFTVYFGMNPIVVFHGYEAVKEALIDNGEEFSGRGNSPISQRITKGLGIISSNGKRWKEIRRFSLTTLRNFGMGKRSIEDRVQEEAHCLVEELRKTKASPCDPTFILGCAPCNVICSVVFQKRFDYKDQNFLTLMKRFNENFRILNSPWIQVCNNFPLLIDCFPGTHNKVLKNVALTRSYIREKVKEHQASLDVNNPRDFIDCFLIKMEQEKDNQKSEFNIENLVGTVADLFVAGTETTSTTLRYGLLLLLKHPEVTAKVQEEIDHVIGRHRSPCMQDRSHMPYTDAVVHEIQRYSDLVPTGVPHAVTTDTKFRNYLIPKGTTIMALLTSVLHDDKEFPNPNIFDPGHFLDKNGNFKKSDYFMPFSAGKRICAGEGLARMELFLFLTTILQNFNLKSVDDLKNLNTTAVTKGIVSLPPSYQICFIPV

[23] = biological target: T2, Nuclear receptor subfamily 1 group I member 2 (Homo sapiens, UniProt O75469); test: Transactivation of PXR (unknown origin); type: ADME
T2 sequence (O75469 whole entry): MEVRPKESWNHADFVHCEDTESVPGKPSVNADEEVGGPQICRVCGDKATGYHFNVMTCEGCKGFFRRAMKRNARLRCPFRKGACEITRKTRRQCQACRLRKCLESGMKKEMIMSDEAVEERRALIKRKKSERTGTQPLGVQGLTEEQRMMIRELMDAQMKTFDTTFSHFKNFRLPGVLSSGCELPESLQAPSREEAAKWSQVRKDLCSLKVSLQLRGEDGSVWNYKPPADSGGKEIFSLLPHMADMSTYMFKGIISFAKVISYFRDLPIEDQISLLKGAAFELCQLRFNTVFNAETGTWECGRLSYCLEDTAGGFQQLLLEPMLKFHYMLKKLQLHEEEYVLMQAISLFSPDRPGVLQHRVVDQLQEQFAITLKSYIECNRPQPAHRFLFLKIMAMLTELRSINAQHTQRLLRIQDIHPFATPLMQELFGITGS

[24] = Aqueous solubility of compound; type: physicochemical; settings: buffer
[25] = Half life in human liver microsomes; type: ADME, microsome

Voltage-gated inwardly rectifying potassium channel KCNH2, sequence (Q12809 whole entry): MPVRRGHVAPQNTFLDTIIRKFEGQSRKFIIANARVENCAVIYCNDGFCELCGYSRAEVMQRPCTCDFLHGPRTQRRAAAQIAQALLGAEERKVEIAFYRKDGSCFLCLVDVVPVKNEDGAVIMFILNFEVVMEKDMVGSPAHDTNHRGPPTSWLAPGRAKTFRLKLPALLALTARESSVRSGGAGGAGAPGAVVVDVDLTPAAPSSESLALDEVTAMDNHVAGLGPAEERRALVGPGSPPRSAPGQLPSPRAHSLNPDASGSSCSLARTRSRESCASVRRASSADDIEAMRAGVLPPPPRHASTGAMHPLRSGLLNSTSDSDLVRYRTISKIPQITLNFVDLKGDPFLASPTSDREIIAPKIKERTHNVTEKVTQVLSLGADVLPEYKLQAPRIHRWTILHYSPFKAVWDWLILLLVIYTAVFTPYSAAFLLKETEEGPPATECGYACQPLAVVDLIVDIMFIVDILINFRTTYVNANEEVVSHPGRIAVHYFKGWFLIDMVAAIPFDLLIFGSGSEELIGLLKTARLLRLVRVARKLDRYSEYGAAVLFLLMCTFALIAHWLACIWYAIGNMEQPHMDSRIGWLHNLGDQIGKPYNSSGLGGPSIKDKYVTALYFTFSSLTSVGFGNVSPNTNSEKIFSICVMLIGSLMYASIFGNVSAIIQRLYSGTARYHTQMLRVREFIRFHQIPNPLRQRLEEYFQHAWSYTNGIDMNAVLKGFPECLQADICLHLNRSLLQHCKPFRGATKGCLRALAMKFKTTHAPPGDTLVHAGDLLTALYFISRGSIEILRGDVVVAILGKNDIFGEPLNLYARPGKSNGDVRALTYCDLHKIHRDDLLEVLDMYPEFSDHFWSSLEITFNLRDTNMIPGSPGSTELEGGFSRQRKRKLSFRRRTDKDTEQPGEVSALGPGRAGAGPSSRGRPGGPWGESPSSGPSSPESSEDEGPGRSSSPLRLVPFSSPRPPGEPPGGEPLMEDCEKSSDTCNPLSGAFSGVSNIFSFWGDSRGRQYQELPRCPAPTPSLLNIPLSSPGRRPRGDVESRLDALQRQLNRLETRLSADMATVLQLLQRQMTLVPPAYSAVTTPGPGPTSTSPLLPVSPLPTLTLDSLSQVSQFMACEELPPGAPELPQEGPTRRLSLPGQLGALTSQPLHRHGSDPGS
Sodium channel protein type 5 subunit alpha, sequence (Q14524 whole entry): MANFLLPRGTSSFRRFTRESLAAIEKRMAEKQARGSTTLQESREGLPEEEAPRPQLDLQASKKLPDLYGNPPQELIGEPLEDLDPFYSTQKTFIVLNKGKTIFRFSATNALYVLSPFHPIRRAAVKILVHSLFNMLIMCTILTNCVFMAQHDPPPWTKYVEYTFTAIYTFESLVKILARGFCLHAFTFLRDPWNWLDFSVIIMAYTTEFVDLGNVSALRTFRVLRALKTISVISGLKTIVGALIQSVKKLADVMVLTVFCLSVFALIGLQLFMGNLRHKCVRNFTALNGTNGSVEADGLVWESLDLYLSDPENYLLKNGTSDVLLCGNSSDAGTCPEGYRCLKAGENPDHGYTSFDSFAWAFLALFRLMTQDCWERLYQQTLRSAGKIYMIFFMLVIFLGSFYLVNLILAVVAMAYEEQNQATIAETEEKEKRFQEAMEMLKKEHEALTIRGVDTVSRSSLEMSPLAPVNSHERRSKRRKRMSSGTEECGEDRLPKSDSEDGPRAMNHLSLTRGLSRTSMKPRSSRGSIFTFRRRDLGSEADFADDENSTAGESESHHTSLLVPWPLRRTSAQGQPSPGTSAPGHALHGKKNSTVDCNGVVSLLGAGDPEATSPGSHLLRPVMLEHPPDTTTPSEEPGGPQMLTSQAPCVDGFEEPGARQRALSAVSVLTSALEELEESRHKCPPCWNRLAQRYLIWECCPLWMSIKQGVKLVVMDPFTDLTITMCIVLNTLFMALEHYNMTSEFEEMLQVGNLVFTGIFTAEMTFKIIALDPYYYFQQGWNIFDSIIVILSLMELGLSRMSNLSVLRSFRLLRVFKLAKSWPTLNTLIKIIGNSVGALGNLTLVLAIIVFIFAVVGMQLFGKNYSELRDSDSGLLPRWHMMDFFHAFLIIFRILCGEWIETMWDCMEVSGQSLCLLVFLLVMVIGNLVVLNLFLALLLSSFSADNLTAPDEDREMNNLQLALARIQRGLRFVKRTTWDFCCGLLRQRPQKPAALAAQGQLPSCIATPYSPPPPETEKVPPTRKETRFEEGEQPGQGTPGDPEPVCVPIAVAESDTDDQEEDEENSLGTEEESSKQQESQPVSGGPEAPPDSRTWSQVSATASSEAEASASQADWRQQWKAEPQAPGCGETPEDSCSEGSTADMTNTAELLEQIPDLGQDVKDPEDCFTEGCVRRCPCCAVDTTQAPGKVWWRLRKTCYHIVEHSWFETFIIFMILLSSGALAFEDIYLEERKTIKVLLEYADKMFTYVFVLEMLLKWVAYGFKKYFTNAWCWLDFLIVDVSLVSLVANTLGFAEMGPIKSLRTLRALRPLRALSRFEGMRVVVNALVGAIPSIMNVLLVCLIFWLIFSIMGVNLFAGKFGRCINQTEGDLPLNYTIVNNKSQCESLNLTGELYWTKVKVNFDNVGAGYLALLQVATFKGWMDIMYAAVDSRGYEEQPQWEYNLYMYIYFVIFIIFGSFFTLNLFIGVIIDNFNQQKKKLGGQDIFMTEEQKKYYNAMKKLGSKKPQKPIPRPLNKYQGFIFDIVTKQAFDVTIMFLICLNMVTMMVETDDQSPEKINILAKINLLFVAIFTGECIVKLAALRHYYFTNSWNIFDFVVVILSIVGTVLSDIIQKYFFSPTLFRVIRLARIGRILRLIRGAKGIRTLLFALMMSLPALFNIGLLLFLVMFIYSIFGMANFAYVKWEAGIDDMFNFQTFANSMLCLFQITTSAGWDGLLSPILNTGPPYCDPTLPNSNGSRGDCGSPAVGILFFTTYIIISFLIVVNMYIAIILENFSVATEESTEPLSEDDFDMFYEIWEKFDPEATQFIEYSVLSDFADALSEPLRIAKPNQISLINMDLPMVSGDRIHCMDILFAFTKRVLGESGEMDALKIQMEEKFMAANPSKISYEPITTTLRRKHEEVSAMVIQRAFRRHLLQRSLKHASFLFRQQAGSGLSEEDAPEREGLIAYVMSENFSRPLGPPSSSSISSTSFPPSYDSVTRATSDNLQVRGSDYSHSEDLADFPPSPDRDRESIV

CNC(=O)c1c(-c2ccc(F)cc2)oc2ccc(-c3cc(C(=O)NC4(c5ncccn5)CC4)ccc3C)c(F)c12 [BMS-929075]
EC50 (Hepatitis C virus [1]): 0.009 µM | Activity (Canis familiaris): Non-Toxic | fraction unbound [2]: 0.018 | bioavailability [3]: 48% | AUC [4]: 140 µM·h | Cmax [5]: 7.5 µM | Activity (Hepatitis C virus [6]): Active | IC50 [7]: 18 µM | EC50 (Hepatitis C virus [8]): 0.022 µM | half-life [9]: > 2 h | Tmax [10]: 4 h | concentration at 6 h [11]: 15.1 µM | EC50 (Hepatitis C virus [12]): 0.004 µM | fraction unbound [13]: 0.028 | logD [14]: 5.09 | half-life [15]: > 2 h | EC50 (Hepatitis C virus [16]): 0.481 µM | AUC [17]: 54.5 µM·h | Papp [18]: 97.2 ×10⁻⁶ cm/s | Activity (Rattus norvegicus): Non-Toxic | Ratio EC50 (Hepatitis C virus [19]): 5.5 | inhibition (INH) [20]: Not Active | half-life [21]: > 2 h | CC50 at 72 h [22]: 60 µM | IC50 (Cytochrome P450 2C8): 6.7 µM | EC50 [23]: > 50 µM | solubility [24]: < 1 µg/mL | half-life [25]: > 2 h
